In ChEMBL document CHEMBL4732074, “Design and synthesis of novel fluorescently labeled analogs of vemurafenib targeting MKK4” (Eur J Med Chem, 2021):

These compounds were tested against T1, Dual specificity mitogen-activated protein kinase kinase 4 (Homo sapiens) (UniProt P45985) (assay: Inhibition of wild-type human partial length MKK4 (S84 to D399 residues) expressed in mammalian expression system assessed as residual activity at 30 nM by KINOMEscan method relative to control).
T1 sequence (whole entry): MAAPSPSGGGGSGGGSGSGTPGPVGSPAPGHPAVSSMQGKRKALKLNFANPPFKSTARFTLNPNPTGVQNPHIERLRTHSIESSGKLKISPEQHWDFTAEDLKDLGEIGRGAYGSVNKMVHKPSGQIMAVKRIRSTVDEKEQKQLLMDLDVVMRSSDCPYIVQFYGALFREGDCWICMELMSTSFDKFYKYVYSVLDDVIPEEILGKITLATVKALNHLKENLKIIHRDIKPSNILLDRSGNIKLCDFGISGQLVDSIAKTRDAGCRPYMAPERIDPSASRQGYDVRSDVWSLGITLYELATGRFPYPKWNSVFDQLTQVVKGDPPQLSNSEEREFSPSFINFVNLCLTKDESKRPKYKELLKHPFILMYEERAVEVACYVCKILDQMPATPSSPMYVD
How it was run: (§1)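 KINOMEscan competition binding against an immobilised ligand, run at the lower compound concentrations named in each line. Binding is reported as percentage of control (POC), with low POC indicating high affinity.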

Activity [%] | Structure (SMILES)
4.1 | CCCS(=O)(=O)Nc1ccc(F)c(C(=O)c2ccc3[nH]c4ncc(-c5ccc(C(=O)NCCCCNC(=O)c6ccc(-c7c8ccc(=[N+](C)C)cc-8oc8cc(N(C)C)ccc78)c(C(=O)[O-])c6)nc5)cc4c3c2)c1F

The compounds below were run against T1, Dual specificity mitogen-activated protein kinase kinase 4 (Homo sapiens) (assay: Inhibition of wild-type human partial length MKK4 (S84 to D399 residues) expressed in mammalian expression system assessed as residual activity at 100 nM by KINOMEscan method relative to control).
How it was run: (§2)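 DiscoverX KINOMEscan binding assay: the compound at 100 nM competes with an immobilised ligand for kinase binding. Read-out is POC (percentage of control), where lower values mean stronger binding.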

Structure (SMILES) | Activity [%]
CCCS(=O)(=O)Nc1ccc(F)c(C(=O)c2ccc3[nH]c4ncc(-c5ccc(C(=O)NCCCCCCNC(=O)c6ccc(-c7c8ccc(=[N+](C)C)cc-8oc8cc(N(C)C)ccc78)c(C(=O)[O-])c6)nc5)cc4c3c2)c1F | 4.8
CCCS(=O)(=O)Nc1ccc(F)c(C(=O)c2c[nH]c3ncc(-c4ccc(NC(=O)CNC(=O)c5ccc(-c6c7ccc(=[N+](C)C)cc-7oc7cc(N(C)C)ccc67)c(C(=O)[O-])c5)nc4)cc23)c1F | 8.4
CCCS(=O)(=O)Nc1ccc(F)c(C(=O)c2ccc3[nH]c4ncc(-c5ccc(C(=O)NCCCNC(=O)c6ccc(-c7c8ccc(=[N+](C)C)cc-8oc8cc(N(C)C)ccc78)c(C(=O)[O-])c6)cc5)cc4c3c2)c1F | 13
CCCS(=O)(=O)Nc1ccc(F)c(C(=O)c2ccc3[nH]c4ncc(-c5ccc(C(=O)NCCCNC(=O)c6ccc(-c7c8ccc(=[N+](C)C)cc-8oc8cc(N(C)C)ccc78)c(C(=O)[O-])c6)nc5)cc4c3c2)c1F | 4.5
CCCS(=O)(=O)Nc1ccc(F)c(C(=O)c2c[nH]c3ncccc23)c1F | 14
CCCS(=O)(=O)Nc1ccc(F)c(C(=O)c2c[nH]c3ncc(-c4ccc(NC(=O)CCCCNC(=O)c5ccc(-c6c7ccc(=[N+](C)C)cc-7oc7cc(N(C)C)ccc67)c(C(=O)[O-])c5)nc4)cc23)c1F | 57
CCCS(=O)(=O)Nc1ccc(F)c(C(=O)c2c[nH]c3ncc(-c4ccc(NC(=O)CNC(=O)c5ccc(-c6c7ccc(=[N+](C)C)cc-7oc7cc(N(C)C)ccc67)c(C(=O)[O-])c5)cc4)cc23)c1F | 11
CN(C)c1ccc2c(-c3ccc(C(=O)NCCCCC(=O)Nc4ccc(-c5cnc6[nH]cc(C(=O)c7c(F)ccc(NS(=O)(=O)Cc8ccccc8)c7F)c6c5)cn4)cc3C(=O)[O-])c3ccc(=[N+](C)C)cc-3oc2c1 | 13
CCCS(=O)(=O)Nc1ccc(F)c(C(=O)c2ccc3[nH]c4ncc(-c5ccc(C(=O)NCCCCCCNC(=O)c6ccc(-c7c8ccc(=[N+](C)C)cc-8oc8cc(N(C)C)ccc78)c(C(=O)[O-])c6)cc5)cc4c3c2)c1F | 6.6
CCCS(=O)(=O)Nc1ccc(F)c(C(=O)c2ccc3[nH]c4ncc(-c5ccc(NC(=O)CNC(=O)c6ccc(-c7c8ccc(=[N+](C)C)cc-8oc8cc(N(C)C)ccc78)c(C(=O)[O-])c6)cc5)cc4c3c2)c1F | 13
CN(C)c1ccc2c(-c3ccc(C(=O)NCC(=O)Nc4ccc(-c5cnc6[nH]cc(C(=O)c7c(F)ccc(NS(=O)(=O)Cc8ccccc8)c7F)c6c5)cn4)cc3C(=O)[O-])c3ccc(=[N+](C)C)cc-3oc2c1 | 6.6

Next, values leading:

Activity [%] | Structure (SMILES)
9.2 | CCCS(=O)(=O)Nc1ccc(F)c(C(=O)c2c[nH]c3ncc(-c4ccc(NC(=O)CNC(=O)OC(C)(C)C)cc4)cc23)c1F
32 | CCCS(=O)(=O)Nc1ccc(F)c(C(=O)c2ccc3[nH]c4ncc(-c5ccc(C(=O)NCCCCCNC(=O)c6ccc(-c7c8ccc(=[N+](C)C)cc-8oc8cc(N(C)C)ccc78)c(C(=O)[O-])c6)cc5)cc4c3c2)c1F
19 | CCCS(=O)(=O)Nc1ccc(F)c(C(=O)c2ccc3[nH]c4ncc(-c5ccc(C(=O)NCCNC(=O)c6ccc(-c7c8ccc(=[N+](C)C)cc-8oc8cc(N(C)C)ccc78)c(C(=O)[O-])c6)cc5)cc4c3c2)c1F
9.3 | CCCS(=O)(=O)Nc1ccc(F)c(C(=O)c2ccc3[nH]c4ncc(-c5cnc(C(=O)NCCCCNC(=O)c6ccc(-c7c8ccc(=[N+](C)C)cc-8oc8cc(N(C)C)ccc78)c(C(=O)[O-])c6)nc5)cc4c3c2)c1F
4.3 | CCCS(=O)(=O)Nc1ccc(F)c(C(=O)c2ccc3[nH]c4ncc(-c5ccc(C(=O)NCCCCNC(=O)c6ccc(-c7c8ccc(=[N+](C)C)cc-8oc8cc(N(C)C)ccc78)c(C(=O)[O-])c6)cc5)cc4c3c2)c1F
1.3 | CCCS(=O)(=O)Nc1ccc(F)c(C(=O)c2ccc3[nH]c4ncc(-c5ccc(C(=O)NCCCCNC(=O)c6ccc(-c7c8ccc(=[N+](C)C)cc-8oc8cc(N(C)C)ccc78)c(C(=O)[O-])c6)nc5)cc4c3c2)c1F

The compounds below were run against Serine/threonine-protein kinase B-raf (Homo sapiens) (UniProt P15056) (assay: Inhibition of BRAF (unknown origin) assessed as assessed as residual activity relative to control).
Serine/threonine-protein kinase B-raf (Homo sapiens), sequence (P15056 whole entry): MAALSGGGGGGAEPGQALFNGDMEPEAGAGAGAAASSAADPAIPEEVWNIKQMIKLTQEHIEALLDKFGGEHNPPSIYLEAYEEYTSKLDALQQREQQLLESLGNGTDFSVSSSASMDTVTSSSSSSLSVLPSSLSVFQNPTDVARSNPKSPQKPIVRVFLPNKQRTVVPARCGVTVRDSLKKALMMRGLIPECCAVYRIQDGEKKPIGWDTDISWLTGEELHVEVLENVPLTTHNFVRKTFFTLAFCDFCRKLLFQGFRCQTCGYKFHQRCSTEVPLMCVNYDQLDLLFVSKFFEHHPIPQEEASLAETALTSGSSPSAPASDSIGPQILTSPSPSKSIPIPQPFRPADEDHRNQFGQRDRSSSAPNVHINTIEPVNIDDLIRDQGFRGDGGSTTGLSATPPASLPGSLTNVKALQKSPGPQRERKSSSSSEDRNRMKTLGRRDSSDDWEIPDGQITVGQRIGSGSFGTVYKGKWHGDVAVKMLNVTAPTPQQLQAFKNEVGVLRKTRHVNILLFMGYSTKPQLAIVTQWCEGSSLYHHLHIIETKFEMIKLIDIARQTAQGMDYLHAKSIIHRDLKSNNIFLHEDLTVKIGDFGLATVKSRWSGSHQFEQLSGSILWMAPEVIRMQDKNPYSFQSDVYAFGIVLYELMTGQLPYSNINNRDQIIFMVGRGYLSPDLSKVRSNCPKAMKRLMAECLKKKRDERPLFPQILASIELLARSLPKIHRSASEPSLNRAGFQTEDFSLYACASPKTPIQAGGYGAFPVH
How it was run: as §2

Activity [%] | Structure (SMILES)
92 | CCCS(=O)(=O)Nc1ccc(F)c(C(=O)c2ccc3[nH]c4ncc(-c5ccc(C(=O)NCCCCNC(=O)c6ccc(-c7c8ccc(=[N+](C)C)cc-8oc8cc(N(C)C)ccc78)c(C(=O)[O-])c6)nc5)cc4c3c2)c1F

These compounds were tested against T1, Dual specificity mitogen-activated protein kinase kinase 4 (Homo sapiens) (assay: Inhibition of wild-type human partial length MKK4 (S84 to D399 residues) expressed in mammalian expression system assessed as residual activity at 10 nM by KINOMEscan method relative to control).
How it was run: as §1

Activity [%] | Structure (SMILES)
18 | CCCS(=O)(=O)Nc1ccc(F)c(C(=O)c2ccc3[nH]c4ncc(-c5ccc(C(=O)NCCCCNC(=O)c6ccc(-c7c8ccc(=[N+](C)C)cc-8oc8cc(N(C)C)ccc78)c(C(=O)[O-])c6)nc5)cc4c3c2)c1F
